# Reference: ChEMBL document CHEMBL4308919, “Discovery of TD-0212, an Orally Active Dual Pharmacology AT1 Antagonist and Neprilysin Inhibitor (ARNI)” (ACS Med Chem Lett, 2019)
# Columns and labels:
# Rattus norvegicus [1] = assay: Antihypertensive activity in spontaneously hypertensive rat assessed as reduction in mean arterial pressure administered via oral gavage in […] measured up to 24 hrs by telemetry method; format: functional
# Method in brief: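 Conscious spontaneously hypertensive rats, dosed orally. Blood pressure is monitored by telemetry for 24 h after each dose. Sequential escalating doses of 3, 10, 30 and 100 mg/kg are given at 24 h intervals. Efficacy is the peak percent fall in MAP from baseline. Duration is the vehicle-adjusted % change in AUC over 24 h. Statistics: two-way ANOVA with Bonferroni post hoc.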
# Rattus norvegicus [2] = assay: Antihypertensive activity in spontaneously hypertensive rat assessed as reduction in mean arterial pressure administered via oral gavage in ascending cumulative doses […] measured up to 24 hrs in presence of NEP inhibitor candoxatril by telemetry method; format: functional
# [3] = target: T1, Type-1 angiotensin II receptor (Homo sapiens, UniProt P30556); assay: Displacement of Europium-labeled angiotensin-2 from human AT1 receptor expressed in CHOK1 cell membranes after 120 mins by DELFIA
# T1 sequence (P30556 whole entry): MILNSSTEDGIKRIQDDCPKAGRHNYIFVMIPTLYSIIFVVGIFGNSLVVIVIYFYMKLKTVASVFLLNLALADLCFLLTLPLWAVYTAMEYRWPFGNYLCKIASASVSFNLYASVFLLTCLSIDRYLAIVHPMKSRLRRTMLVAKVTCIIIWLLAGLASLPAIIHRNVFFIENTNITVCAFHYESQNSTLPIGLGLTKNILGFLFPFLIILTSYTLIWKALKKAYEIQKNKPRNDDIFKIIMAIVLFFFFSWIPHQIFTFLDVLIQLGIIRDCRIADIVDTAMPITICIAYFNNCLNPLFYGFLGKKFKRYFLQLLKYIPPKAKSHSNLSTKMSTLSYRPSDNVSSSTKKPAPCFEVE
# Rattus norvegicus [4] = assay: In vivo inhibition of NEP in Sprague-Dawley rat assessed as potentiation of ANP-induced elevation of urinary cGMP level at 3 mg/kg, iv treated for 5 mins at 15 mins post 2 doses of angiotensin-2 treatment at 15 minutes apart followed by ANP treatment measured up to 60 mins by EIA relative to control; format: functional
# Method in brief: (§1)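 Rat pharmacodynamic assay with intravenous dosing to exclude oral absorption. AT1 antagonism is read in the same animal as inhibition of the angiotensin-II-evoked pressor response. NEP inhibition is read as potentiation of ANP-induced elevation of urinary cGMP output, relative to vehicle.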
# Neprilysin = Neprilysin (Homo sapiens, UniProt P08473); assay: Inhibition of NEP (unknown origin) preincubated for 10 mins followed by fluorogenic substrate addition and measured after 20 mins by fluorescence assay
# Chain of Neprilysin (P08473 whole entry): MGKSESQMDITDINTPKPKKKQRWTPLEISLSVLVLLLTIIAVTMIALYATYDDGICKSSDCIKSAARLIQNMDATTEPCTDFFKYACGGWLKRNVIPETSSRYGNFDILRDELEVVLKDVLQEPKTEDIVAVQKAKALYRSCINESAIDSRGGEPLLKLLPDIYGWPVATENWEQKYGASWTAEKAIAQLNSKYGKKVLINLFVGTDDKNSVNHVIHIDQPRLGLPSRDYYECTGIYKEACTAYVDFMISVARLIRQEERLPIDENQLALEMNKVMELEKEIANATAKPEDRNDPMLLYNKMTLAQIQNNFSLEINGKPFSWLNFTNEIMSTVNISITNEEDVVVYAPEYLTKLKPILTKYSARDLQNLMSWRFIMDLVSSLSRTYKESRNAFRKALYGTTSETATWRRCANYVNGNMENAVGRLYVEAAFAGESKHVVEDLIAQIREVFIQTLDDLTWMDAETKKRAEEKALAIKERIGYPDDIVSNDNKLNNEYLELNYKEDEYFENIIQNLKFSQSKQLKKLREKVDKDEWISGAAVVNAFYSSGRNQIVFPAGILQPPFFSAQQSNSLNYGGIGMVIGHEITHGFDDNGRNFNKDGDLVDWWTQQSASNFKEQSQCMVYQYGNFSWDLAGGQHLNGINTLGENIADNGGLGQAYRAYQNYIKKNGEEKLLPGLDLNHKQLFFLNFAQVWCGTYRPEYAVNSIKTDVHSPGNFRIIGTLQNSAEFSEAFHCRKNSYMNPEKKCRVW
# [5] = target: Angiotensin-converting enzyme (Homo sapiens, UniProt P12821); assay: Inhibition of recombinant human ACE using Mca-BK2 as substrate preincubated for 10 mins followed by fluorogenic substrate addition and measured after 20 mins by fluorescence assay
# Chain of Angiotensin-converting enzyme (P12821 whole entry): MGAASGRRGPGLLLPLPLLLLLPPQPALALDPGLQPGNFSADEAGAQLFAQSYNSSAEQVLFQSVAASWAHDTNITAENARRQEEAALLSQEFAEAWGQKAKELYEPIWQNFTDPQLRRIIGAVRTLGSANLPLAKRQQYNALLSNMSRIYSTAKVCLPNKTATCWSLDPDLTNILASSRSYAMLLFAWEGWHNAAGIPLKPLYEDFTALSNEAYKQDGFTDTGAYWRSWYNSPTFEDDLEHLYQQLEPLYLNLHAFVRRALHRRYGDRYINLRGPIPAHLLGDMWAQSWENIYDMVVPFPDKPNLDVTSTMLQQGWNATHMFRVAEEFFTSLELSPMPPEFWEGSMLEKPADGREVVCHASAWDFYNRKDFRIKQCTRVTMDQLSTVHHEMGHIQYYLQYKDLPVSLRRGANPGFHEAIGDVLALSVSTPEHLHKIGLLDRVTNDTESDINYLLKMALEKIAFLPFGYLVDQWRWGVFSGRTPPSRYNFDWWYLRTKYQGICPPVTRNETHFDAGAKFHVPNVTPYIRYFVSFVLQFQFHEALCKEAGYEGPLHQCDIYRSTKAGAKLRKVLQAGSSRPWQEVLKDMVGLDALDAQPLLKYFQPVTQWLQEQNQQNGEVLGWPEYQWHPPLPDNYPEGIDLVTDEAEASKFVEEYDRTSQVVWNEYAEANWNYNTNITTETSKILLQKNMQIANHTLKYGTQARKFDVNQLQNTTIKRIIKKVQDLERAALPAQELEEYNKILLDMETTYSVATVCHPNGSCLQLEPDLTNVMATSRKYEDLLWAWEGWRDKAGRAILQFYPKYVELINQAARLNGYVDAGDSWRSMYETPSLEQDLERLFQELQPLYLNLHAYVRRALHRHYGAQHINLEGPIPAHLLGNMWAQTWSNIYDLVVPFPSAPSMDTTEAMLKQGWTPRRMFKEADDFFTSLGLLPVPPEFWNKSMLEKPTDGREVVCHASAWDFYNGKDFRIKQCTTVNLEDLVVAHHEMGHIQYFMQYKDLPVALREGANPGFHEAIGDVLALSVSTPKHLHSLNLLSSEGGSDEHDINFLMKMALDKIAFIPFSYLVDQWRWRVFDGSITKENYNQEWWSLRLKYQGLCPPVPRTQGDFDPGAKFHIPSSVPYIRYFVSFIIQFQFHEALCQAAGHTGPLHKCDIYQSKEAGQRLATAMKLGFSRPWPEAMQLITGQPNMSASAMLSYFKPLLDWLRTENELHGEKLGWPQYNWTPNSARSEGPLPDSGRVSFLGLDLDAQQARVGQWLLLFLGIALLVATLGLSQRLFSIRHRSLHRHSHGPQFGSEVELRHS
# Rattus norvegicus [6] = assay: Antihypertensive activity in DOCA salt-induced CD-1 rat model of hypertension assessed as reduction in blood pressure administered via oral gavage in ascending cumulative doses […] measured up to 24 hrs by telemetry method; format: functional
# Method in brief: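 Conscious DOCA-salt hypertensive rats, a low-renin model, dosed orally. Reduction in blood pressure is followed over time. ED10 is the dose giving an average 10% reduction in the 24 h average MAP.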
# Rattus norvegicus [7] = assay: Induction of angioedema in normotensive rat assessed as increase in tracheal plasma extravasation by measuring Evans blue dye leakage into peritracheal tissue at 0.3 to 3 mg/kg, po; format: organism-based; conditions: in vivo
# Method in brief: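 Rat tracheal plasma extravasation model adapted from Sulpizio et al., used as a surrogate for upper-airway angioedema. Normotensive rats are dosed orally. Read-out is Evans Blue dye leakage into peritracheal tissue, compared with vehicle.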
# Rattus norvegicus [8] = assay: In vivo antagonist activity at AT1 receptor in Sprague-Dawley rat assessed as inhibition of angiotensin-2-induced pressor response at 3 mg/kg, iv treated for 5 mins at 15 mins post 2 doses of angiotensin-2 treatment at 15 minutes apart followed by ANP treatment and subsequent angiotensin-2 re-challenge after 60 mins relative to control; format: functional; method in brief: as §1
# [9] = target: T2, Type-2 angiotensin II receptor (Homo sapiens, UniProt P50052); assay: Displacement of Europium-labeled angiotensin-2 from human AT2 receptor expressed in CHOK1 cell membranes after 120 mins by DELFIA
# T2 sequence (P50052 whole entry): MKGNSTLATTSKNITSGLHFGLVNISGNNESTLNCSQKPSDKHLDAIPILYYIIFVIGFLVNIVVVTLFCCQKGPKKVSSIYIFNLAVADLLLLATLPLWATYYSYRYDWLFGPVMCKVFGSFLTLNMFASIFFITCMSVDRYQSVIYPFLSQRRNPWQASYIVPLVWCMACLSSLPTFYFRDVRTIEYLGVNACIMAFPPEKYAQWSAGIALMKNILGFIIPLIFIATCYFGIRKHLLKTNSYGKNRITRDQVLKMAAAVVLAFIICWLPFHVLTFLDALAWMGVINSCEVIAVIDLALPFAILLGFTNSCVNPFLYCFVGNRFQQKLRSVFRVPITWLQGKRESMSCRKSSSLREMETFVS
# [10] = target: T3, Endothelin-converting enzyme 1 (Homo sapiens, UniProt P42892); assay: Inhibition of recombinant human ECE1
# T3 sequence (P42892 whole entry): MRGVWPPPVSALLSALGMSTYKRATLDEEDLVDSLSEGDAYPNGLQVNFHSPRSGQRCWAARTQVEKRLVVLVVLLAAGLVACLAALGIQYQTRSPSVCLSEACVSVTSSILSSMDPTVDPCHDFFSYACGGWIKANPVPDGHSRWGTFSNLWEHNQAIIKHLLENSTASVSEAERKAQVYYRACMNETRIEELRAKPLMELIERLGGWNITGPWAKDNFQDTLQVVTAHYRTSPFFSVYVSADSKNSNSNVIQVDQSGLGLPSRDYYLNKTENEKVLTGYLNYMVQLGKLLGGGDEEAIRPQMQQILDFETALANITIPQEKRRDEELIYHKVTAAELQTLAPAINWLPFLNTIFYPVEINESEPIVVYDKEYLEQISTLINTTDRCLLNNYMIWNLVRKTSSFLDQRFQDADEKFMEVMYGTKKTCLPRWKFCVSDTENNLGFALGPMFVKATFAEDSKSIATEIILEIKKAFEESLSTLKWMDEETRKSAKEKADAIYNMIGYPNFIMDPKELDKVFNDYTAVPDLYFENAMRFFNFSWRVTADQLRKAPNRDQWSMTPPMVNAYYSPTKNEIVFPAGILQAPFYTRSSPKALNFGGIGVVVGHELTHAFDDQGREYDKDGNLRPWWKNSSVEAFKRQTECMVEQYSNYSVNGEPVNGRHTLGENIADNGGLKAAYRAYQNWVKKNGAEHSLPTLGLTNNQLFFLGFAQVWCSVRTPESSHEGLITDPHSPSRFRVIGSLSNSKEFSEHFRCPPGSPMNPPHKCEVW
# Homo sapiens [11] = species: Homo sapiens; assay: Selectivity ratio of Ki for human AT2 receptor to Ki for human AT1 receptor
# Homo sapiens [12] = species: Homo sapiens; assay: Selectivity ratio of IC50 for recombinant human ECE1 to IC50 for recombinant human NEP
# [13] = target: T4, Type-1 angiotensin II receptor (Homo sapiens) (UniProt P30556); assay: Antagonist activity at AT1 receptor (unknown origin) by inositol phosphate accumulation assay relative to control; format: functional
# T4 sequence (whole entry): T1 sequence (P30556 whole entry)
# [14] = target: aminopeptidase P (Xaa-Pro aminopeptidase, Homo sapiens); assay: Inhibition of APP (unknown origin)
Ki [3],IC50 (Neprilysin),IC50 [5],Ki [9],IC50 [10],Ratio Ki (Homo sapiens [11]),Ratio IC50 (Homo sapiens [12]),% IP accumulation [13],IC50 [14],Compound,Activity (Rattus norvegicus [1]),ED10 (Rattus norvegicus [1]),ED10 (Rattus norvegicus [2]),fold change (FC) (Rattus norvegicus [4]),ED10 (Rattus norvegicus [6]),Activity (Rattus norvegicus [7]),inhibition in vivo at 3 mg/kg (Rattus norvegicus [8]),Activity (Rattus norvegicus [6])
–,–,–,–,–,–,–,–,–,CCCCC(=O)N(Cc1ccc(-c2ccccc2-c2nnn[nH]2)cc1)[C@H](C(=O)O)C(C)C,Dose-dependent effect,17 mg/kg,15 mg/kg,–,–,–,–,–
> 10 µM,0.0002 µM,0.0001 µM,–,–,–,–,–,–,O=C(N[C@H]1CCS[C@H]2CCC[C@@H](C(=O)O)N2C1=O)[C@@H](S)Cc1ccccc1 [OMAPATRILAT],Dose-dependent effect,15 mg/kg,–,5.3,66 mg/kg,Non-Toxic,–,–
0.00126 µM,–,> 10 µM,2.51 µM,0.0794 µM,2000,120,< 5%,> 10 µM,CCOc1nc(CC)c(CNC(=O)[C@@H](S)CC(C)C)n1Cc1ccc(-c2ccccc2C(=O)O)cc1F,Dose-dependent effect,13 mg/kg,–,3.5,44 mg/kg,–,76%,Dose-dependent effect
